According to ChEMBL document CHEMBL1144355, “Synthesis and antibacterial activity of the 4-quinolone-3-carboxylic acid derivatives having a trifluoromethyl group as a novel N-1 substituent” (2005):
Values after ≈ are worked out from the molar mass of the structure shown.

Tests used:
Format in all cases: functional
Escherichia coli = assay: In vitro antibacterial activity against Escherichia coli NIHJ JC-2
Method in brief: (§1)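 MIC (μg/mL) determined by agar dilution on Mueller–Hinton agar. Plates were incubated at 35 °C for 18 h. MIC was taken as the lowest agent concentration that prevented visible growth.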

Staphylococcus aureus = assay: In vitro antibacterial activity against Staphylococcus aureus Smith; method in brief: as §1
Streptococcus pneumoniae = assay: In vitro antibacterial activity against Streptococcus pneumoniae type III; method in brief: as §1
Pseudomonas aeruginosa = assay: In vitro antibacterial activity against Pseudomonas aeruginosa IID1210; method in brief: as §1

Compound | MIC (Escherichia coli) | MIC (Staphylococcus aureus) | MIC (Streptococcus pneumoniae) | MIC (Pseudomonas aeruginosa)
CCn1cc(C(=O)O)c(=O)c2cc(F)c(N3CCNCC3)cc21 [NORFLOXACIN] | 0.05 µg/mL (≈ 0.157 µM) | 0.39 µg/mL (≈ 1.22 µM) | 3.13 µg/mL (≈ 9.8 µM) | 1.56 µg/mL (≈ 4.89 µM)
CCn1cc(C(=O)O)c(=O)c2cc(F)c(N3CCN(C)CC3)cc21 [PEFLOXACIN] | 0.025 µg/mL (≈ 0.075 µM) | 0.2 µg/mL (≈ 0.6 µM) | 3.13 µg/mL (≈ 9.39 µM) | 1.56 µg/mL (≈ 4.68 µM)
CN1CCN(c2cc3c(cc2F)c(=O)c(C(=O)O)cn3C)CC1 | 0.05 µg/mL (≈ 0.157 µM) | 0.39 µg/mL (≈ 1.22 µM) | 6.25 µg/mL (≈ 19.6 µM) | 1.56 µg/mL (≈ 4.89 µM)
NC1CCN(c2cc3c(cc2F)c(=O)c(C(=O)O)cn3C(F)(F)F)C1 (stereo unspecified) | 0.39 µg/mL (≈ 1.09 µM) | 1.56 µg/mL (≈ 4.34 µM) | 12.5 µg/mL (≈ 34.8 µM) | > 12.5 µg/mL
CN1CCN(c2cc3c(cc2F)c(=O)c(C(=O)O)cn3CCF)CC1 | 0.0125 µg/mL (≈ 0.0356 µM) | 0.2 µg/mL (≈ 0.569 µM) | 1.56 µg/mL (≈ 4.44 µM) | 1.56 µg/mL (≈ 4.44 µM)

Now from value to compound:

MIC (Escherichia coli) | MIC (Staphylococcus aureus) | MIC (Streptococcus pneumoniae) | MIC (Pseudomonas aeruginosa) | Compound
0.025 µg/mL (≈ 0.0692 µM) | 0.2 µg/mL (≈ 0.553 µM) | 0.78 µg/mL (≈ 2.16 µM) | 1.56 µg/mL (≈ 4.32 µM) | CN1CCN(c2cc3c(cc2F)c(=O)c(C(=O)O)cn3C(C)(C)C)CC1
0.1 µg/mL (≈ 0.24 µM) | 0.1 µg/mL (≈ 0.24 µM) | 0.39 µg/mL (≈ 0.934 µM) | 3.13 µg/mL (≈ 7.5 µM) | CN1CCN(c2cc3c(cc2F)c(=O)c(C(=O)O)cn3-c2ccc(F)cc2F)CC1
≤ 0.0063 µg/mL | 0.1 µg/mL (≈ 0.29 µM) | 0.39 µg/mL (≈ 1.13 µM) | 0.78 µg/mL (≈ 2.26 µM) | CN1CCN(c2cc3c(cc2F)c(=O)c(C(=O)O)cn3C2CC2)CC1
0.05 µg/mL | 0.78 µg/mL | 3.13 µg/mL | 6.25 µg/mL | CN1CCN(c2cc3c(cc2F)c(=O)c(C(=O)O)cn3C(F)(F)F)CC1.Cl
